Results taken from ChEMBL document CHEMBL1148646, “6-N,N-dimethylamino-2,3-naphthalimide: a new environment-sensitive fluorescent probe in delta- and mu-selective opioid peptides” (J Med Chem, 2006).
Residues, ends and D or L forms follow the SMILES beside them.

Tests used:
[1] = biological target: Mu-type opioid receptor (Cavia porcellus, UniProt P97266); assay: Functional bioactivity against mu opioid receptor in guinea-pig ileum; format: tissue-based
Summary of the method: (§1)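 Myenteric plexus-longitudinal muscle from male guinea pig ileum, field-stimulated with supramaximal bipolar rectangular pulses. Agonist read-out is inhibition of the electrically evoked twitch, referenced to dermorphin, with IC50 taken from dose-response curves. For antagonism, compound is added 5 min before dermorphin, and pA2 comes from Schild plot. At least six experiments on fresh tissue; mean ± SE.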

[2] = biological target: Delta-type opioid receptor (Rattus norvegicus, UniProt P33533); assay: Displacement of [3H]deltorphin C from rat delta opioid receptor in brain P2 synaptosomes; format: subcellular
Sequence of Delta-type opioid receptor (Rattus norvegicus, UniProt P33533) (P33533 whole entry): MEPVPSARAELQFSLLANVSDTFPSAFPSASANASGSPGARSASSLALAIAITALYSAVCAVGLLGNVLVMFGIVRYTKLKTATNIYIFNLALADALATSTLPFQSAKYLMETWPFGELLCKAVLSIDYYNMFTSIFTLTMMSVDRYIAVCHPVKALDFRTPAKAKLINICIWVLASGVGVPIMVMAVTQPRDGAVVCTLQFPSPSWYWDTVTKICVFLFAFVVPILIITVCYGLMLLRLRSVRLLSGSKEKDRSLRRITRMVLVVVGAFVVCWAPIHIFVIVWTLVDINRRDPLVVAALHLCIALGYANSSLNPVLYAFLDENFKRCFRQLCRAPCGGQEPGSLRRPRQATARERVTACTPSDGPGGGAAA
Summary of the method: (§2)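 Rat brain synaptosome (P2) membranes, preincubated to remove endogenous opioid peptides, stored at -80 °C in buffered 20% glycerol. Five to eight ligand concentrations, each in duplicate, with independent repeats on different synaptosome preparations. Bound radioligand collected on glass fiber filters soaked in 0.1% polyethylenimine and washed thrice in ice-cold buffered BSA. Ki by Cheng-Prusoff; mean ± SE.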

[3] = biological target: Mu-type opioid receptor (Rattus norvegicus, UniProt P33535); assay: Displacement of [3H]DAMGO from rat mu opioid receptor in brain P2 synaptosomes; format: subcellular; summary of the method: as §2
Sequence of Mu-type opioid receptor (Rattus norvegicus, UniProt P33535) (P33535 whole entry): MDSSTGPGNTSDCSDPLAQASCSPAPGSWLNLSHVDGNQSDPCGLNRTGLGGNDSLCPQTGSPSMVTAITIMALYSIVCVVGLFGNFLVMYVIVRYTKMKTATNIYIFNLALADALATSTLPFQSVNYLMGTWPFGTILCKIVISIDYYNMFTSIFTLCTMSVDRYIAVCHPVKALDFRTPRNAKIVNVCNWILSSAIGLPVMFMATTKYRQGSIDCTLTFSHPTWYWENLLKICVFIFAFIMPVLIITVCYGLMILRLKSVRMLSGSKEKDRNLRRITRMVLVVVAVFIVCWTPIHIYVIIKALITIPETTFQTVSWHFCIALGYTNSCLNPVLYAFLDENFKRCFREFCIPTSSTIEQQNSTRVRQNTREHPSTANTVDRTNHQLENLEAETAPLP

[4] = biological target: Delta-type opioid receptor (Mus musculus, UniProt P32300); assay: (§3) Functional bioactivity against delta opioid receptor in mouse vas deferens; format: tissue-based
Sequence of Delta-type opioid receptor (Mus musculus, UniProt P32300) (P32300 whole entry): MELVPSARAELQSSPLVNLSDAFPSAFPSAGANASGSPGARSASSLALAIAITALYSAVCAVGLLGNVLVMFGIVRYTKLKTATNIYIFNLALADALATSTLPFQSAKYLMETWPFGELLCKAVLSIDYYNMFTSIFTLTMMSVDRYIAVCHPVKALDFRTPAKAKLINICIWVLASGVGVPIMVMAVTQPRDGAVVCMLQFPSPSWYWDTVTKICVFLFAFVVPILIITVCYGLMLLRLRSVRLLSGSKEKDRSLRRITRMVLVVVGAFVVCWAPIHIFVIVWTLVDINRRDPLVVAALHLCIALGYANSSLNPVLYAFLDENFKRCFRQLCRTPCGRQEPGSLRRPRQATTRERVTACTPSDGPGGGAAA
Summary of the method: as §1, with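 “MVD strips” for “Myenteric plexus-longitudinal muscle from male guinea pig ileum,”, “deltorphin C,” for “dermorphin,”, “plot of the rightward curve shift.” for “plot.”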

[5] = biological target: Delta-type opioid receptor (Mus musculus) (UniProt P32300); assay: as §3; format: tissue-based
Sequence of Delta-type opioid receptor (Mus musculus) (P32300 whole entry): as above
Summary of the method: as §1, with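 “MVD strips” for “Myenteric plexus-longitudinal muscle from male guinea pig ileum,”, “deltorphin C,” for “dermorphin,”, “plot of the rightward curve shift.” for “plot.”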

[6] = biological target: Opioid receptors; mu & delta (Rattus norvegicus) (UniProt P33533+P33535); assay: Selectivity for rat delta opioid receptor over mu opioid receptor; format: protein assay
Sequence of Opioid receptors; mu & delta (Rattus norvegicus) (P33533 whole entry, looked up): as the sequence (P33533 whole entry) above
Sequence of Opioid receptors; mu & delta (Rattus norvegicus) (P33535 whole entry, looked up): as the sequence (P33535 whole entry) above

Sequence of Mu-type opioid receptor (Cavia porcellus, UniProt P97266) (P97266 whole entry): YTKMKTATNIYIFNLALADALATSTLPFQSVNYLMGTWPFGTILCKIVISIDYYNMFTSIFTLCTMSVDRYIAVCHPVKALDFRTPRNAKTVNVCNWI

SMILES	IC50 [1] [nM]	Ki [2] [nM]	Ki [3] [nM]	IC50 [4] [nM]	max activation [5] [%]	Activity ([5]; filed as partial agonist)	Ratio Ki [6]	Activity ([5]; filed as antagonist)
Cc1cc(O)cc(C)c1C[C@H](N)C(=O)N1Cc2ccccc2C[C@H]1C(=O)N[C@@H](CCC(=O)O)C(=O)N[C@@H](CN1C(=O)c2cc3ccc(N(C)C)cc3cc2C1=O)C(N)=O (HELM PEPTIDE1{[Cc1cc(O)cc(C)c1C[C@H](N)C(=O)[*:2]].[Tic].E.[CN(C)c1ccc2cc3c(cc2c1)C(=O)N(C[C@H](N[*:1])C(=O)[*:2])C3=O].[am]}$$$$V2.0)	100	7.8	7880					
N[C@@H](Cc1ccc(O)cc1)C(=O)N1CCC[C@H]1C(=O)N[C@@H](Cc1ccccc1)C(=O)N[C@@H](Cc1ccccc1)C(=O)NCCCCC/N=C(S)/N=C1/C=CC(=C2c3ccc(O)cc3Oc3cc(O)ccc32)C(C(=O)O)=C1	120	668	252	200	20	Partial agonist		
CN(C)c1ccc2cc3c(cc2c1)C(=O)N(C[C@H](NC(=O)[C@@H]1CCCN1C(=O)[C@@H](N)Cc1ccc(O)cc1)C(=O)N[C@@H](Cc1ccccc1)C(N)=O)C3=O	389	839	3420	500				
Cc1cc(O)cc(C)c1C[C@H](N)C(=O)N1Cc2ccccc2CC1C(=O)N[C@@H](CCC(=O)O)C(=O)NCCCCCC(=O)NC(CN1C(=O)c2cc3ccc(N(C)C)cc3cc2C1=O)C(N)=O (some centres not stated)							261	Antagonist
CN(C)c1ccc2cc3c(cc2c1)C(=O)N(C[C@H](NC(=O)CCCCCNC(=O)[C@H](Cc1ccccc1)NC(=O)[C@H](Cc1ccccc1)NC(=O)[C@@H]1CCCN1C(=O)[C@@H](N)Cc1ccc(O)cc1)C(N)=O)C3=O (HELM PEPTIDE1{Y.P.F.F.[O=C(CCCCCN[*:1])[*:2]].[CN(C)c1ccc2cc3c(cc2c1)C(=O)N(C[C@H](N[*:1])C(=O)[*:2])C3=O].[am]}$$$$V2.0)	253	5940	244	300				
CN(C)c1ccc2cc3c(cc2c1)C(=O)N(CC(NC(=O)CCCCCNC(=O)[C@H](Cc1ccccc1)NC(=O)[C@H](Cc1ccccc1)NC(=O)[C@@H]1CCCN1C(=O)[C@@H](N)Cc1ccc(O)cc1)C(N)=O)C3=O (some centres not stated) (HELM PEPTIDE1{Y.P.F.F.[O=C(CCCCCN[*:1])[*:2]].[CN(C)c1ccc2cc3c(cc2c1)C(=O)N(CC(N[*:1])C(=O)[*:2])C3=O].[am]}$$$$V2.0)					29	Partial agonist		
Cc1cc(O)cc(C)c1C[C@H](N)C(=O)N1Cc2ccccc2C[C@H]1C(=O)N[C@@H](CCC(=O)O)C(=O)NCCCCCC(=O)N[C@@H](CN1C(=O)c2cc3ccc(N(C)C)cc3cc2C1=O)C(N)=O	244	0.158	41.3					
CN(C)c1ccc2cc3c(cc2c1)C(=O)N(CC(NC(=O)[C@@H]1CCCN1C(=O)[C@@H](N)Cc1ccc(O)cc1)C(=O)N[C@@H](Cc1ccccc1)C(N)=O)C3=O (some centres not stated)					22	Partial agonist	4.1	
